Reference: PubChem BioAssay AID652011 (Sanford-Burnham Center for Chemical Genomics, 2013)

Tests used:
Test in all cases: HIF reporter inhibition across pancreatic and renal lines – cell-based, luminescence, MIAPaCa-2, 786-0, panel, SAR follow-up (AID 652011)
HIF1a = conditions: MIAPaCa-2/PANC HIF reporter, luciferase luminescence, desferoxamine, overnight
Outline: (§1)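 Detection: luminescence, One-Glo; Reagent: desferoxamine; Incubation: overnight seeding and compound exposure, 37 °C, 5% CO2, 10-min detection.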

HIF2a PANC = conditions: MIAPaCa-2/PANC HIF reporter, luciferase luminescence, desferoxamine, overnight
Outline: as §1

[1] = target: Endothelial PAS domain-containing protein 1 (Homo sapiens) (UniProt Q99814); conditions: MIAPaCa-2/PANC HIF reporter, luciferase luminescence, desferoxamine, overnight; HIF2a PANC cells; mean of runs
Endothelial PAS domain-containing protein 1 (Homo sapiens), sequence (Q99814 whole entry, looked up, the tested form may be a part): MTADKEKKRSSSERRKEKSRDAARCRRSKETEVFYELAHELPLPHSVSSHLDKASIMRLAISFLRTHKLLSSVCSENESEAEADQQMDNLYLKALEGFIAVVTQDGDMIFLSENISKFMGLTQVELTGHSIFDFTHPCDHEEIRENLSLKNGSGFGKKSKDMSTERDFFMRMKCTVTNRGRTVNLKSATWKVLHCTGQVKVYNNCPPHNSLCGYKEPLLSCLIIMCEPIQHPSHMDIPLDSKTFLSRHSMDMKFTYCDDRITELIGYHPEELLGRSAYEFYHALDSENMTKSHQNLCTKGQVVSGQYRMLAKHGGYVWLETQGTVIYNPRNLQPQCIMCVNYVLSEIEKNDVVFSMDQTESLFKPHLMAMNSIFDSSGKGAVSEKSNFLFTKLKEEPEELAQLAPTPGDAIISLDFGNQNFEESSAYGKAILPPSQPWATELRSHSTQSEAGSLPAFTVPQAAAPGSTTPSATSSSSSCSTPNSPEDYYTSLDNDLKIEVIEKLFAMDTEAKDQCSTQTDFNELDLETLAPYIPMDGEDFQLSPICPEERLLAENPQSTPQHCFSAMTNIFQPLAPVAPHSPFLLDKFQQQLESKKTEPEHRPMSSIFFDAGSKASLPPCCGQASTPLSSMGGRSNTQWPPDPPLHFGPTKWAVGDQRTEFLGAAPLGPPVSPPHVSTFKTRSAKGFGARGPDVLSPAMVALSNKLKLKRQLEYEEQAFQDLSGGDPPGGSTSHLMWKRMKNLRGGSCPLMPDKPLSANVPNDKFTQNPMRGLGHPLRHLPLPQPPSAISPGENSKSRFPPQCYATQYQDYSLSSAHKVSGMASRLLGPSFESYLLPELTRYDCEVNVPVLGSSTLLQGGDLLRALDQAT
Outline: as §1

[2] = target: Hypoxia-inducible factor 1-alpha (Homo sapiens) (UniProt Q16665); conditions: MIAPaCa-2/PANC HIF reporter, luciferase luminescence, desferoxamine, overnight; HIF1a; mean of runs
Hypoxia-inducible factor 1-alpha (Homo sapiens), sequence (Q16665 whole entry, looked up): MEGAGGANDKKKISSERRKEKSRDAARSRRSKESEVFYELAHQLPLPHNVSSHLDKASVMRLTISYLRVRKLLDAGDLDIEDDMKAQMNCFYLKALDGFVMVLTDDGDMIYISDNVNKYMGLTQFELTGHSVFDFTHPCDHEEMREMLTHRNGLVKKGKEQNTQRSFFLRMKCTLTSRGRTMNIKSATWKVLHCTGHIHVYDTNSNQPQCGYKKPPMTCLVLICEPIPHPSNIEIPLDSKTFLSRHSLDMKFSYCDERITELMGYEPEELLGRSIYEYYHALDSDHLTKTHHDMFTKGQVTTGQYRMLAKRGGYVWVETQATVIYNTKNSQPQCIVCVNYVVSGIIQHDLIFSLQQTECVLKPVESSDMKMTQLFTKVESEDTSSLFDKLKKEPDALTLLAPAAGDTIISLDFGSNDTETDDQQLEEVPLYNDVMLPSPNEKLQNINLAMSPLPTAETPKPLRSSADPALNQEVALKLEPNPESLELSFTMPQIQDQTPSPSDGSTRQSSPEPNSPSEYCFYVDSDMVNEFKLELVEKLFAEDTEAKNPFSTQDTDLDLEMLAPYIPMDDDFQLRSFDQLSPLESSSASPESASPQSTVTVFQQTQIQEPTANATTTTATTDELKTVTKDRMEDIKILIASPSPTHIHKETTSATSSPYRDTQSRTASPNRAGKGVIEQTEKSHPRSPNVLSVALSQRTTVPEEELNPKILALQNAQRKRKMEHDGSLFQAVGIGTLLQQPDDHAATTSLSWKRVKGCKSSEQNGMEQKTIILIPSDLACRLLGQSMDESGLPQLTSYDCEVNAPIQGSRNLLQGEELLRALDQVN
Outline: as §1

[3] = run 1, individual run IC50, panel line
[4] = run 2, individual run IC50, panel line

| SMILES | IC50 (HIF1a; [3]) | IC50 (HIF1a; [4]) | IC50 (HIF2a PANC; [3]) | IC50 (HIF2a PANC; [4]) | IC50 [1] | IC50 [2] |
| --- | --- | --- | --- | --- | --- | --- |
| COC(=O)CCc1nc(-c2ccc(C(C)(C)C)cc2)no1 | < 1000 nM | < 190 nM | < 190 nM | < 190 nM | < 190 nM | < 190 nM |
| CC(C)(C)c1ccc(-c2noc(CCC(=O)NC3CCCC3)n2)cc1 | > 99000 nM | < 190 nM | < 190 nM | < 190 nM | < 190 nM | 49600 nM |
| COc1cccc(NC(=O)CCc2nc(-c3ccc(C(C)(C)C)cc3)no2)c1 | < 190 nM | 229 nM | < 190 nM | < 190 nM | < 190 nM | 229 nM |
| CCOc1ccccc1NC(=O)CCc1nc(-c2ccc(C(C)(C)C)cc2)no1 | > 99000 nM | 973 nM | < 190 nM | < 190 nM | < 190 nM | 973 nM |
| CCOc1ccc(-c2noc(CCC(=O)O)n2)cc1 | 1170 nM | 1510 nM | 4440 nM | 7280 nM | 5860 nM | 1340 nM |
| CC(C)(C)c1ccc(-c2noc(CCC(=O)Nc3cccc([N+](=O)[O-])c3)n2)cc1 | 9870 nM | 6700 nM | < 190 nM | < 190 nM | < 190 nM | 8290 nM |
| CC(C)(C)c1ccc(-c2noc(CCC(=O)NC3CCCCC3)n2)cc1 | > 99000 nM | 38000 nM | < 190 nM | < 190 nM | < 190 nM | 38000 nM |
| COc1ccccc1NC(=O)CCc1nc(-c2ccc(C(C)(C)C)cc2)no1 | > 99000 nM | 647 nM | < 190 nM | < 190 nM | < 190 nM | 647 nM |
| CC(C)(C)c1ccc(-c2noc(CCC(=O)O)n2)cc1 | < 190 nM | < 190 nM | < 190 nM | < 190 nM | < 190 nM | < 190 nM |
| CC(C)(C)c1ccc(-c2noc(CCC(=O)Nc3cccnc3)n2)cc1 | 38100 nM | 28600 nM | < 190 nM | < 190 nM | < 190 nM | 33400 nM |
